Results from publication PMC3444677 (Chemical research in toxicology, 2012).
Where “and” joins values, the source holds several entries; their conditions need not be identical. Equal values may be shown once.

Key:
[1] = molecular target: T1, hERG channel (Homo sapiens, UniProt Q12809); conditions: for Thallium flux via hERG relative to vehicle controls (reduced to): 30 μM, mean ± SEM, n = 3; for Rel. Pot., thallium flux: relative potency compared to AZA1
[2] = molecular target: T1, hERG channel; conditions: for hERG binding of [3H]dofetilide relative to vehicle controls (reduced to): 10 μM; for Rel. Pot., channel binding: relative potency compared to AZA1
[3] = molecular target: T1, hERG channel; conditions: for Maximum inhibition of hERG currents: 1.9 μM, mean ± SEM, n = 3; for Rel. Pot., patch clamp: relative potency compared to AZA1
[4] = system: Jurkat T lymphocyte cells; conditions: fold more potent than AZA1; cited from earlier work
[5] = molecular target: F656T hERG1 channels (Homo sapiens, UniProt Q12809, F656T); assay: Two-electrode voltage clamp of F656T hERG1 channels in Xenopus oocytes; type: cell-based; conditions: 10 μM
[6] = molecular target: Y652A hERG1 channels (Homo sapiens, UniProt Q12809, Y652A); assay: Two-electrode voltage clamp of Y652A hERG1 channels in Xenopus oocytes; type: cell-based; conditions: 10 μM
[7] = molecular target: WT hERG1 channels (Homo sapiens, UniProt Q12809); assay: Two-electrode voltage clamp of WT hERG1 channels in Xenopus oocytes; type: cell-based
[8] = molecular target: T2, hEAG1 channels (Homo sapiens, UniProt O95259); assay: Two-electrode voltage clamp of hEAG1 channels in Xenopus oocytes; type: cell-based; conditions: 10 μM, n = 4
T2 sequence (O95259 1-962 isoform O95259-2): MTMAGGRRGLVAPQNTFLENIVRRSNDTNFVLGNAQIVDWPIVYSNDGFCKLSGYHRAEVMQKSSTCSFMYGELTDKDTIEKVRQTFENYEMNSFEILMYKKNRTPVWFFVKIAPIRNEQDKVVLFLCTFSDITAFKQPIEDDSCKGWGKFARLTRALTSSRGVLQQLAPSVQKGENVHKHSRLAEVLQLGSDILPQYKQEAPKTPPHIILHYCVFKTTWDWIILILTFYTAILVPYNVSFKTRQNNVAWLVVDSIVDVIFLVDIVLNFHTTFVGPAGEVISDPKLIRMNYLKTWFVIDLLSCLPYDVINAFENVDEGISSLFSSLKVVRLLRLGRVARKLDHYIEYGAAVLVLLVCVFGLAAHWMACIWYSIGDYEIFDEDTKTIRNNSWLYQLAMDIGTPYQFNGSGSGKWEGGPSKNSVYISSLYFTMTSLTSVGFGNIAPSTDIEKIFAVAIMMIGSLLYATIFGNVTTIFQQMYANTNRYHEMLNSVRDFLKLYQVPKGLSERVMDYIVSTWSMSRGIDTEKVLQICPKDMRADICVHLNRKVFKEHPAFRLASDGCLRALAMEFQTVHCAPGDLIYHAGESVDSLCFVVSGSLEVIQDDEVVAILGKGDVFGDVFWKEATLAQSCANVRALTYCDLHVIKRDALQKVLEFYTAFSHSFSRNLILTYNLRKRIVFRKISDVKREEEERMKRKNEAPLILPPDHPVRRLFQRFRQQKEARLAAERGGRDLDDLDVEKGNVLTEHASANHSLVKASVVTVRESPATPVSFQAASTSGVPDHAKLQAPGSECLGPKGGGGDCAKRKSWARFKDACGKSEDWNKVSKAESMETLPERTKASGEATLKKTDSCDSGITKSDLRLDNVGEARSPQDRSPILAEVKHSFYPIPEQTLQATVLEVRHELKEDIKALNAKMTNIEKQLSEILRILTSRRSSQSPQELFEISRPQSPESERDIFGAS
Method in brief: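 Stage IV–V Xenopus oocytes were injected with ~0.2 ng WT or mutant hEAG1 cRNA, held 2–3 days at 18 °C in Barth's saline, and recorded by two-electrode clamp at 22–24 °C. Holding was −80 mV, with 2-s steps from −70 to +40 mV. G = end-of-pulse current/(Vt − Erev), divided by a Boltzmann-extrapolated control Imax, then Boltzmann-fitted for V0.5 and k.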

[9] = 10 μM, during 37.8 s pulse to 0 mV

22-demethyl-azaspiracid [AZA3]
Thallium flux via hERG relative to vehicle controls (reduced to) [1]: 16.6 ± 0.50%
Rel. Pot., thallium flux [1]: 0.7
hERG binding of [3H]dofetilide relative to vehicle controls (reduced to) [2]: 29.3 ± 1.6%
Maximum inhibition of hERG currents [3]: 79.7 ± 1.6%
Rel. Pot., patch clamp [3]: 1.0
Cytotoxic potency relative to AZA1 [4]: 4.5 fold

C=C(C[C@@]12C[C@@H](C)C[C@H](O1)[C@H]1O[C@]3(C[C@H]1O2)NC[C@H](C)C[C@@H]3C)[C@H]1O[C@@](O)([C@@H](O)[C@@H]2C[C@H]3O[C@@]4(CC[C@]5(CC=C[C@@H](/C=C/CCC(=O)O)O5)O4)[C@H](C)C[C@H]3O2)[C@H](C)C[C@@H]1C [AZA1, azaspiracid]
Thallium flux via hERG relative to vehicle controls (reduced to) [1]: 10.7 ± 0.56%
Rel. Pot., thallium flux [1]: 1.0
hERG binding of [3H]dofetilide relative to vehicle controls (reduced to) [2]: 19.7 ± 1.4%
Rel. Pot., channel binding [2]: 1.0
Slope factor k of G-Vt relationship ([5]; control 7.8 ± 0.1, n = 5): 7.3 ± 0.1
V0.5 of G-Vt relationship ([5]; control -31.0 ± 0.2 mV, n = 5): -32.6 ± 0.3 mV
Reduction of peak Itail ([5]; test potentials greater than -20 mV, n = 5): 7 ± 1%
Sensitivity of channel currents to toxin ([5]; test potentials negative to -20 mV): insensitive
Shift of V0.5 for activation [6]: -5 mV
Slope factor k of G-Vt relationship ([6]; control 6.4 ± 0.3, n = 5): 7.3 ± 0.4
V0.5 of G-Vt relationship ([6]; control -20.7 ± 0.6 mV, n = 5): -26.0 ± 0.8 mV
Block of peak Itail ([6]; n = 5): 76 ± 3%
Slope factor k of G-Vt relationship ([7]; 10 μM, control 8.1 ± 0.3, n = 6): 9.6 ± 0.3
V0.5 of G-Vt relationship ([7]; 10 μM, control -22.0 ± 0.5 mV, n = 6): -20.7 ± 0.5 mV
Amplitude of fast component of onset of block [7, 9]: 0.325
Amplitude of slow component of onset of block [7, 9]: 0.433
τfast of onset of current block [7, 9]: 2.96 s
τslow of onset of current block [7, 9]: 12.66 s
Peak outward hERG1 current, % of control ([7]; 10 μM, measured at -10 mV, oocytes, n = 6): 19.0 ± 2.4 % of control
Time constant of onset of hERG1 channel block (τonset) ([7]; 10 μM, repetitive 1-s pulses to 0 mV, oocytes): 1.5 min
Unblocked current, % of control ([7]; 10 μM, single long pulse to 0 mV after 4 min pulse-free incubation, 10 µM): 19% and 19.2%
Inhibition of peak Itail ([7]; 10 μM, tail currents at -70 mV, n = 6): 75 ± 2%
Tail current deactivation time constant, fast component ([7]; at -70 mV in the presence of AZA1 (control 249 ± 8 ms), n = 6): 205 ± 17 ms
Tail current deactivation time constant, slow component ([7]; at -70 mV in the presence of AZA1 (control 1003 ± 57 ms), n = 6): 745 ± 44 ms
Relative amplitude of the slow component of deactivation ([7]; in the presence of AZA1 (control 0.80 ± 0.02)): 0.72 ± 0.02
Maximum inhibition of hERG currents [3]: 79.5 ± 1.8%
Rel. Pot., patch clamp [3]: 1.0
V0.5 of G-Vt relationship ([8]; control 4.6 ± 0.7 mV): 6.4 ± 0.9 mV
Slope factor k of G-Vt relationship ([8]; control 16.3 ± 0.6): 15.7 ± 0.7
Block of hEAG1 current ([8]; test potential +40 mV): 15 ± 0.8%

C=C(C[C@@]12C[C@@H](C)C[C@@H](O1)[C@H]1O[C@]3(C[C@H]1O2)NC[C@H](C)C[C@@H]3C)[C@H]1O[C@@](O)([C@@H](O)[C@@H]2C[C@H]3O[C@@]4(CC[C@]5(CC(C)=C[C@@H](/C=C/CCC(=O)O)O5)O4)[C@H](C)C[C@H]3O2)[C@H](C)C[C@@H]1C [AZA2, 8-methyl-azaspiracid]
Thallium flux via hERG relative to vehicle controls (reduced to) [1]: 9.6 ± 0.79%
Rel. Pot., thallium flux [1]: 0.8
hERG binding of [3H]dofetilide relative to vehicle controls (reduced to) [2]: 22.3 ± 1.0%
Rel. Pot., channel binding [2]: 0.8
Maximum inhibition of hERG currents [3]: 87.3 ± 0.95%
Rel. Pot., patch clamp [3]: 1.3
Cytotoxic potency relative to AZA1 [4]: 8.3 fold
